Source: PubChem
CHO parental Ca = ATP-evoked calcium signal inhibitors, parental CHO, primary screen, counter-screen for OX1R antagonist project, cell-based, fluorescence, Fluo-8 calcium dye | parental CHO-K1, ATP-induced calcium, Fluo-8 fluorescence | 0.63% of 330,000 active | inhibition, % at 5.6 µM;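 active = inhibition above that plate's mean sample inhibition plus 3 SD, cut at about 26% in these data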
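Test system: untransfected parental CHO cell line. Compound: one dose, 5.6 µM nominal. Detection: intracellular calcium via Fluo-8 no-wash fluorescent dye. Measure: % inhibition. Benchmarks: ATP-challenged DMSO wells low, unchallenged DMSO wells high.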
V1aR counter = agonists of human V1a receptor, primary screen, counter-screen for OXTR agonist project, fluorescence, CHO-V1R cells. activation, % at 3 µM. Vasopressin V1a receptor (Homo sapiens), P37288. Fluo-8 calcium fluorescence, agonist mode; 0% DMSO, 100% 3 nM vasopressin. AID 2797, 2010. 0.25% of 320,000 active;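 active = activation above the mean activation of all tested compounds plus 3 SD, per screening run, cut at about 20% in these data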;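 also: signal is peak over basal fluorescence ratio across a 100 second FLIPR read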
OX1R antag-1 = antagonists of human orexin 1 receptor (OX1R) | Orexin/Hypocretin receptor type 1 (Homo sapiens), O43613 | OX1R-expressing cells, FRET antagonist read-out | AID 485270, 2010 | inhibition, % at 6.6 µM | 1.8% of 330,000 active; in the data active = inhibition mostly above about 38%, no sharp cut-off; inactive = mostly below about 40%
Target sequence (O43613 whole entry, looked up): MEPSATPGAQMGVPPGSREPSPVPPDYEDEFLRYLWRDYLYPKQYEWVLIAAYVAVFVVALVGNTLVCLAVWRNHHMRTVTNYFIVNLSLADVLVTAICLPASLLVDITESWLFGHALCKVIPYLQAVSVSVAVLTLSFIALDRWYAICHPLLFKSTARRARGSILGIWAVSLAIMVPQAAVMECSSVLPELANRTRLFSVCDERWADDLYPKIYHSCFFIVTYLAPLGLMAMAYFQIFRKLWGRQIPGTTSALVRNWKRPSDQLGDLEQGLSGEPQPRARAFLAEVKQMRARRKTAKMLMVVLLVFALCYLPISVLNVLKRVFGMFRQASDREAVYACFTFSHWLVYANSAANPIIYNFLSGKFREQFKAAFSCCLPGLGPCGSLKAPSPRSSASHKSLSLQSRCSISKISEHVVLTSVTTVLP
OX1R antag-2 = OX1R (HCRTR1) antagonists, primary screen, fluorescence, CHO/OX1R cells, Fluo-8 calcium, orexin A | Orexin/Hypocretin receptor type 1 (Homo sapiens), O43613 | Fluo-8 calcium fluorescence | inhibition, % at 5 µM | 0.43% of 330,000 active | AID 434989, 2010;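 active = inhibition above its plate's threshold, mean inhibition of all tested compounds on the plate plus 3 SD, cut at about 37% in these data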
OXTR ag = human OXTR agonists, primary screen, fluorescence, CHO-OTR cells, Fluo-8 calcium; activation, % at 3 µM; 0.32% of 320,000 active; AID 2435, 2010; Fluo-8 calcium fluorescence; normalized: DMSO 0%, oxytocin 100%;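 active = activation above the mean of all tested compounds plus 3 SD, cutoff set per screening run, cut at about 20% in these data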;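 also: peak over basal fluorescence ratio from a 100 s FLIPR kinetic read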
OXTR potentiate = human OXTR potentiators, primary screen, fluorescence, CHO-OTR cells, Fluo-8 calcium | Fluo-8 calcium fluorescence, potentiator mode; 0% = oxytocin EC15, 100% = EC100 | activation, % at 3 µM | 0.061% of 320,000 active | AID 2445, 2010 | Oxytocin receptor (Homo sapiens), P30559;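 active = activation above that plate's cutoff, the mean activation of tested compounds plus 3 SD, cut at about 6.6% in these data, passing the limit was not always enough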
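Replication – single well per compound, singlicate · Assay system – CHO cell line stably expressing human OTR · Timing – 6 min pre-incubation, 100 s read · Measure – normalized max/min fluorescence ratio, % activation · Doses – 3.0 µM, one dose · Detection – Fluo-8 calcium dye fluorescence · Probe or stimulus – oxytocin near EC15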
Numbers stand for hits; – = inactive. Compounds with a hit are over-represented: about 2.7% of the library has one in this group of screens.

SMILES	CHO parental Ca	V1aR counter	OX1R antag-1	OX1R antag-2	OXTR ag	OXTR potentiate
CC(=O)N(c1ccc(C)cc1)c1nc(C)cc(C)c1C#N	–	–	–	–	–	–
COC(=O)c1nc2nc(-c3cccs3)cc(C(F)(F)F)n2n1	–	–	77	–	–	–
O=c1[nH]c2ccccc2nc1-c1c[nH]c2ccccc12	–	–	61.8	–	–	–
COc1ccc([C@H]2/C=C\CN(S(=O)(=O)c3cccc4cccnc34)[C@@H](C)C(=O)N2Cc2ccc(F)cc2)cc1	–	–	69.9	–	–	–
O=c1[nH]cnc2c1ncn2[C@@H]1O[C@H](COS(=O)(=O)O)[C@@H](O)[C@H]1O	–	–	–	–	–	–
CC1Cc2ccccc2N1C(=O)CN(C)S(=O)(=O)c1cccc2cccnc12 (configuration not stated)	–	–	56	–	–	–
COc1ccc(/C=C2/SC(=S)N(CCCC(=O)Nc3ccc(O)cc3)C2=O)cc1OC	–	–	54	–	–	–
COc1ccc(NC2CCCN(C(=O)c3ccc(C)nc3)C2)cc1 (configuration not stated)	–	–	–	–	–	–
COc1cccc(OCC(=O)N(Cc2nc(-c3ccc(Cl)cc3)no2)C(C)C)c1	–	–	47	–	–	–
CCC(C)C1Nc2ccc(C(=O)NCCc3ccc(OC)c(OC)c3)cc2NC1=O (configuration not stated)	–	–	–	–	–	–
O=C(COC(=O)COc1ccccc1)NCc1ccc2c(c1)OCO2	–	–	–	–	–	–
C=C(NC(=O)C(=C)NC(=O)c1csc(C2=NC3c4csc(n4)C4NC(=O)c5csc(n5)C([C@@](C)(O)C(C)O)NC(=O)C5CSC(=N5)/C(=C\C)NC(=O)C(C(C)O)NC(=O)c5csc(n5)[C@]3(CC2)NC(=O)C(C)NC(=O)C(=C)NC(=O)C(C)NC(=O)C(C(C)CC)NC2C=Cc3c(C(C)O)cc(nc3C2O)C(=O)OC4C)n1)C(N)=O (some centres not stated)	–	–	–	–	–	–
O=C(CSc1nnc(-c2ccc(Cl)cc2)n1Cc1ccco1)Nc1ccc2c(c1)OCCO2	–	–	–	–	–	–
CCc1ccccc1NC(=O)COc1ccc(C(=S)N2CCCC2)cc1	–	–	46	–	–	–
N=c1n(CCN2CCCCC2)c2ccccc2n1CC(=O)c1ccc(Cl)c(Cl)c1	–	–	–	–	–	–
CN(CC(=O)Nc1cccc(S(=O)(=O)N2CCCC2)c1)CC(=O)Nc1ccc(Cl)c(C(F)(F)F)c1	54	–	–	–	–	–
NC(=O)C(=O)N/N=C/c1c2ccccc2cc2ccccc12	–	–	82	–	–	–
Cc1ccc(C(=O)N2CCN(S(=O)(=O)N3CCCCCC3)CC2)cc1	–	–	–	–	–	–
CCN(CC)c1ccc(/C=N\NC(=O)c2cccc3cc[nH]c23)cc1	–	–	51	–	–	–
COc1ccccc1CNc1ncccc1[N+](=O)[O-]	–	–	–	–	–	–
CCn1c(/C=C/c2ccccc2Cl)nc2ccccc2c1=O	–	–	–	–	–	–
Cc1ccc(CNC(=O)c2cc3c(C)nc4ccccc4c3o2)cc1	–	–	57	–	–	–
Cc1ccc(N)c([N+](=O)[O-])c1	–	–	–	–	–	–
Cc1ccc2c(c1)[C@@H]1CN(C)CC[C@@H]1N2S(=O)(=O)c1ccc([N+](=O)[O-])cc1	–	–	44	–	–	–
Cc1cccc2sc(N3CCN(C(=O)c4cccs4)CC3)nc12	–	–	–	–	–	–
SMILES	CHO parental Ca	V1aR counter	OX1R antag-1	OX1R antag-2	OXTR ag	OXTR potentiate
C=CCOCCN(C)C1=NS(=O)(=O)c2cc([N+](=O)[O-])ccc21	–	–	72	–	–	–
CCOC(=O)c1ccc(NC(=S)NCCc2ccccc2)cc1	59.8	–	–	–	–	–
Oc1[nH]c2ccccc2c1N=NC(=S)N1CCOCC1	–	–	–	–	–	–
Cc1ccc(S(=O)(=O)N2CCCCC2)cc1NC(=O)Cn1c(=O)cnc2ccccc21	–	–	–	–	–	–
CC(C)CCC1=NN(C(=O)c2ccco2)C(O)(C(F)(F)F)C1 (configuration not stated)	–	–	–	–	–	–
Cn1c2ccccc2c(=O)c2cc(C#Cc3ccc(N)cc3)ccc21	–	–	58	–	–	–
O=C(Nc1ncccn1)c1ccc([N+](=O)[O-])cc1[N+](=O)[O-]	–	–	73	–	–	–
O=C(Nc1ccccc1)c1nc[nH]c1C(=O)NCCCCNC(=O)c1[nH]cnc1C(=O)Nc1ccccc1	–	–	–	–	–	–
CCCn1c(N)c(CC)c(=O)[nH]c1=O	–	–	–	–	–	–
c1ccc(Nc2ncnc3sc4c(c23)CCC4)cc1	–	–	–	–	–	–
COCCn1c(SCC(=O)Nc2ccc(NC(=O)c3ccco3)c(OC)c2)nc2ccccc2c1=O	–	–	–	–	–	–
COc1ccc(N2CCN(C(=O)C3CCN(C(=O)c4ccc([N+](=O)[O-])cc4)CC3)CC2)cc1	–	–	51	–	–	–
CCOc1ccc(C(=O)Nc2ccc3[nH]ncc3c2)cc1	–	–	–	–	–	–
COc1cccc(NC(=O)CSc2nc3ccccc3n2C)c1	–	–	57	–	–	–
CCC(C)c1ccccc1NC(=O)CN1CCN(C/C=C/c2ccccc2)CC1 (configuration not stated)	–	–	–	–	–	–
C=CC[C@@H](CC(=O)NCCO)C(=O)NC[C@H](OC(=O)[C@@H](CC=C)Cc1ccc(F)cc1)c1ccccc1	–	–	–	–	–	–
Cc1ccc(C)c(S(=O)(=O)N2CCCCC2CCNC(=O)C(=O)NCc2ccco2)c1 (configuration not stated)	–	–	41	–	–	–
C=CCn1c(COc2ccccc2)nnc1SC(C)C(=O)N/N=C/c1cc(Cl)ccc1O (configuration not stated)	–	–	–	–	–	–
Cc1c(C(=O)O)cccc1-c1ccc(/C=C2\SC(=O)NC2=O)o1	–	–	56	–	–	–
COc1ccc(OCC(=O)NNC(=O)C(=O)Nc2cc(OC)ccc2OC)cc1	–	–	–	–	–	–
O=C(N/C=C/n1cnc2cc(C(F)(F)F)ccc21)c1ccccc1	51	–	–	–	–	–
CCCCC(=O)Nc1ccc2c3c(cccc13)C(=O)N2CC	–	–	45.3	–	–	–
CSc1ccccc1NC(=O)COC(=O)Cn1cc(C(F)(F)F)ccc1=O	–	–	–	–	–	–
Cc1ccc(NC(=O)CSc2ccc(C(N)=O)cc2[N+](=O)[O-])cc1	–	–	–	–	–	–
CN(C)S(=O)(=O)c1cccc(N=C2SCCN2Cc2ccccc2)c1	40	–	–	–	–	–
Cc1cc(Cl)ccc1OCC(=O)Nc1ccncc1	49.5	–	–	–	–	–
